From ChEMBL document CHEMBL3588789, “Synthesis and Pharmacokinetic Evaluation of Siderophore Biosynthesis Inhibitors for Mycobacterium tuberculosis” (J Med Chem, 2015)

system: not listed separately; assay: (§1) Cmax in Sprague-Dawley rat at 25 mg/kg, po by LC-MS/MS method; assay type: ADME, organism-based; design: dose 25 mg/kg, route oral; details: Sprague-Dawley, in vivo
Summary of the method: (§2)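 Female Sprague-Dawley rats (250–274 g), catheterised, 3 per compound, dosed by oral gavage at 25 mg/kg from a 10 mg/mL solution. Femoral-vein blood taken at 0, 15, 30, 45, 60, 120, 240 and 480 min into K2EDTA. Plasma protein-precipitated with an internal standard and quantified by LC–MS/MS against standards in rat plasma. Parameters by non-compartmental analysis.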

SMILES	Cmax
CC(=O)Oc1ccccc1C(=O)NS(=O)(=O)OC[C@H]1O[C@@H](n2cnc3c(N)ncnc32)[C@H](OC(C)=O)[C@@H]1OC(C)=O.CCN(CC)CC	30 ng/mL
NNC(=O)c1ccncc1 [ISONIAZID]	13500 ng/mL

system: Rattus norvegicus; assay: as §1; assay type: ADME, organism-based; design: dose 25 mg/kg, route oral; details: in vivo, BLD = below limit of detection; summary of the method: as §2

SMILES	Cmax
CC(=O)O[C@@H]1[C@H](OC(C)=O)[C@@H](COS(=O)(=O)NC(=O)c2ccccc2O)O[C@H]1n1cnc2c(N)ncnc21.CCN(CC)CC	BLD

system: not listed separately; assay: (§3) AUC (0 to infinity) in Sprague-Dawley rat at 25 mg/kg, po by LC-MS/MS method; assay type: ADME, organism-based; design: dose 25 mg/kg, time infinity, route oral; details: Sprague-Dawley, in vivo

SMILES	AUC(0-inf)
CC(=O)Oc1ccccc1C(=O)NS(=O)(=O)OC[C@H]1O[C@@H](n2cnc3c(N)ncnc32)[C@H](OC(C)=O)[C@@H]1OC(C)=O.CCN(CC)CC	48.3 ng·h/mL

system: Rattus norvegicus; assay: as §3; assay type: ADME, organism-based; design: dose 25 mg/kg, time infinity, route oral; details: in vivo, BLD = below limit of detection

SMILES	AUC
CC(=O)O[C@@H]1[C@H](OC(C)=O)[C@@H](COS(=O)(=O)NC(=O)c2ccccc2O)O[C@H]1n1cnc2c(N)ncnc21.CCN(CC)CC	BLD

system: Rattus norvegicus; assay: Oral bioavailability in Sprague-Dawley rat at 25 mg/kg by LC-MS/MS method; assay type: ADME, organism-based; details: in vivo
Summary of the method: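 Crossover in the same 3 female Sprague-Dawley rats: 25 mg/kg by oral gavage, then after a 3-day washout 2.5 mg/kg iv bolus. Serial femoral plasma quantified by LC–MS/MS. AUCs by non-compartmental analysis. Absolute bioavailability calculated individually for each rat from its oral and iv data.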

SMILES	F
NNC(=O)c1ccncc1 [ISONIAZID]	65%

system: not listed separately; assay: Apparent permeability from apical to basolateral side in human Caco2 cells after 30 to 120 mins by HPLC method; assay type: ADME, cell-based; details: caco-2
Summary of the method: (§4)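 Caco-2 cells (passage 50–70) grown 21 days on Transwell inserts, used only where TEER >300. Apical buffer pH 6.0, basolateral pH 7.4, 60 min preincubation. Compound dosed from a 20 mM DMSO stock with lucifer yellow on the donor side. Samples analysed by HPLC. Papp = (dQ/dt)/(A·C0) from cumulative sampling. Efflux ratio from B–A and A–B values.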

SMILES	Papp A→B
CC(=O)O[C@@H]1[C@H](OC(C)=O)[C@@H](COS(=O)(=O)NC(=O)c2ccccc2O)O[C@H]1n1cnc2c(N)ncnc21.CCN(CC)CC	0.62 ×10⁻⁶ cm/s

system: not listed separately; assay: Apparent permeability from basolateral to apical side in human Caco2 cells after 30 to 120 mins by HPLC method; assay type: ADME, cell-based; details: caco-2; summary of the method: as §4

SMILES	Papp B→A
CC(=O)O[C@@H]1[C@H](OC(C)=O)[C@@H](COS(=O)(=O)NC(=O)c2ccccc2O)O[C@H]1n1cnc2c(N)ncnc21.CCN(CC)CC	0.97 ×10⁻⁶ cm/s

system: not listed separately; assay: Efflux ratio in human Caco2 cells after 30 to 120 mins by HPLC method; assay type: ADME, cell-based; details: caco-2; summary of the method: as §4

SMILES	efflux ratio
CC(=O)O[C@@H]1[C@H](OC(C)=O)[C@@H](COS(=O)(=O)NC(=O)c2ccccc2O)O[C@H]1n1cnc2c(N)ncnc21.CCN(CC)CC	1.55

system: Plasma; assay: Drug metabolism in Sprague-Dawley rat plasma assessed as 2',3'-O-Di-acetyl-5'-O-[N-(2-hydroxybenzoyl)sulfamoyl]-adenosine formation at 10 uM; assay type: ADME, cell-free; details: not given

SMILES	Drug metabolism
CC(=O)Oc1ccccc1C(=O)NS(=O)(=O)OC[C@H]1O[C@@H](n2cnc3c(N)ncnc32)[C@H](OC(C)=O)[C@@H]1OC(C)=O.CCN(CC)CC	metabolite_detected

system: Plasma; assay: Drug metabolism in Sprague-Dawley rat plasma assessed as 5'-O-[N-(Salicyl)sulfamoyl]adenosine formation at 10 uM; assay type: ADME, cell-free; details: not given

SMILES	Drug metabolism
CC(=O)Oc1ccccc1C(=O)NS(=O)(=O)OC[C@H]1O[C@@H](n2cnc3c(N)ncnc32)[C@H](OC(C)=O)[C@@H]1OC(C)=O.CCN(CC)CC	metabolite_detected
